In ChEMBL document CHEMBL1140876, “Synthesis and antibacterial property of quinolines with potent DNA gyrase activity” (2009):
Converted amounts (≈) assume the structure as drawn. The source made the active and inactive calls. The calls are words filed in the database; no cut-off is given here.

Legend:
[1] = Inhibition of DNA gyrase assessed as pBR322 DNA relaxation at 1 uM
In short: (§1)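 Relaxation without ATP: gyrase (60 nM) with supercoiled pBR322 DNA (6 nM) and drug at […] for 1 h at 37 °C; relaxation judged by gel. Ciprofloxacin, novobiocin and nalidixic acid comparators.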

[2] = Inhibition of DNA gyrase assessed as pBR322 DNA relaxation at 5 uM; in short: as §1
Bacillus subtilis [3] = test: Antimicrobial activity against Bacillus subtilis at 15 ug after 24 hrs by disk diffusion method; type: functional; conditions: read-out: IZ
In short: (§2)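 Inoculum made in 0.85% saline against McFarland standard, swabbed evenly onto nutrient agar; sterile filter-paper discs set equidistant and loaded with equal volumes of drug at varying amounts; zone of inhibition measured after 24 h at 37 °C; ciprofloxacin reference.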

Pseudomonas aeruginosa [4] = test: Antimicrobial activity against Pseudomonas aeruginosa at 15 ug after 24 hrs by disk diffusion method; type: functional; conditions: read-out: IZ; in short: as §2
Pseudomonas aeruginosa [5] = test: Antimicrobial activity against Pseudomonas aeruginosa at 20 ug after 24 hrs by disk diffusion method; type: functional; conditions: read-out: IZ; in short: as §2
Pseudomonas aeruginosa [6] = test: Antimicrobial activity against Pseudomonas aeruginosa at 5 ug after 24 hrs by disk diffusion method; type: functional; conditions: read-out: IZ; in short: as §2
Staphylococcus aureus [7] = test: Antimicrobial activity against Staphylococcus aureus at 20 ug after 24 hrs by disk diffusion method; type: functional; conditions: read-out: IZ; in short: as §2
Salmonella typhimurium [8] = test: Antimicrobial activity against Salmonella Typhimurium at 20 ug after 24 hrs by disk diffusion method; type: functional, Salmonella enterica subsp. enterica serovar Typhimurium; conditions: Salmonella enterica, read-out: IZ; in short: as §2
Klebsiella pneumoniae [9] = test: Antimicrobial activity against Klebsiella pneumoniae at 15 ug after 24 hrs by disk diffusion method; type: functional; conditions: read-out: IZ; in short: as §2
Salmonella typhi = test: Antimicrobial activity against Salmonella typhi by broth microdilution assay; type: functional, Salmonella enterica subsp. enterica serovar Typhi; conditions: Salmonella enterica
In short: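 Broth microdilution in 96-well plates following the NCCLS 1997 protocol. Final inoculum was 10^5 cfu/mL, with a control organism run alongside. Plates were incubated at 35.7 °C in air for 18–20 h. MIC is the lowest concentration with no visible growth.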

Klebsiella pneumoniae [10] = test: Antimicrobial activity against Klebsiella pneumoniae at 20 ug after 24 hrs by disk diffusion method; type: functional; conditions: read-out: IZ; in short: as §2
Staphylococcus aureus [11] = test: Antimicrobial activity against Staphylococcus aureus at 5 ug after 24 hrs by disk diffusion method; type: functional; conditions: read-out: IZ; in short: as §2
Klebsiella pneumoniae [12] = test: Antimicrobial activity against Klebsiella pneumoniae by broth microdilution assay; type: functional
In short: (§3)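 Broth microdilution per NCCLS 1997 in 96-well plate; final inoculum 10^5 cfu/mL; incubated 35.7 °C in air 18–20 h; MIC read as lowest concentration with no visible growth.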

Escherichia coli [13] = test: Antimicrobial activity against Escherichia coli at 15 ug after 24 hrs by disk diffusion method; type: functional; conditions: read-out: IZ; in short: as §2
Klebsiella pneumoniae [14] = test: Antimicrobial activity against Klebsiella pneumoniae at 10 ug after 24 hrs by disk diffusion method; type: functional; conditions: read-out: IZ; in short: as §2
Staphylococcus aureus [15] = test: Antimicrobial activity against Staphylococcus aureus by broth microdilution assay; type: functional; in short: as §3
Bacillus subtilis [16] = test: Antimicrobial activity against Bacillus subtilis at 10 ug after 24 hrs by disk diffusion method; type: functional; conditions: read-out: IZ; in short: as §2
Salmonella typhimurium [17] = test: Antimicrobial activity against Salmonella Typhimurium at 10 ug after 24 hrs by disk diffusion method; type: functional, Salmonella enterica subsp. enterica serovar Typhimurium; conditions: Salmonella enterica, read-out: IZ; in short: as §2
Bacillus subtilis [18] = test: Antimicrobial activity against Bacillus subtilis at 25 ug after 24 hrs by disk diffusion method; type: functional; conditions: read-out: IZ; in short: as §2
Salmonella typhimurium [19] = test: Antimicrobial activity against Salmonella Typhimurium at 25 ug after 24 hrs by disk diffusion method; type: functional, Salmonella enterica subsp. enterica serovar Typhimurium; conditions: Salmonella enterica, read-out: IZ; in short: as §2
Klebsiella pneumoniae [20] = test: Antimicrobial activity against Klebsiella pneumoniae at 25 ug after 24 hrs by disk diffusion method; type: functional; conditions: read-out: IZ; in short: as §2
Bacillus subtilis [21] = test: Antimicrobial activity against Bacillus subtilis at 20 ug after 24 hrs by disk diffusion method; type: functional; conditions: read-out: IZ; in short: as §2
Escherichia coli [22] = test: Antimicrobial activity against Escherichia coli at 20 ug after 24 hrs by disk diffusion method; type: functional; conditions: read-out: IZ; in short: as §2
Pseudomonas aeruginosa [23] = test: Antimicrobial activity against Pseudomonas aeruginosa at 10 ug after 24 hrs by disk diffusion method; type: functional; conditions: read-out: IZ; in short: as §2
Escherichia coli [24] = test: Antimicrobial activity against Escherichia coli at 25 ug after 24 hrs by disk diffusion method; type: functional; conditions: read-out: IZ; in short: as §2
Escherichia coli [25] = test: Inhibition of DNA gyrase gene expression in Escherichia coli assessed as decrease in band intensity by RT-PCR amplification
In short: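 E. coli treated with drug; total RNA from cells sampled up to 24 h; 2 µg RNA to cDNA with MMLV reverse transcriptase; gyrase gene PCR (94 °C 4 min initial denaturation, 72 °C 7 min final extension); products on agarose gel, band intensity normalized to GAPDH; untreated cells as negative control.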

Pseudomonas aeruginosa [26] = test: Antimicrobial activity against Pseudomonas aeruginosa by broth microdilution assay; type: functional; in short: as §3
Escherichia coli [27] = test: Antimicrobial activity against Escherichia coli at 10 ug after 24 hrs by disk diffusion method; type: functional; conditions: read-out: IZ; in short: as §2
Staphylococcus aureus [28] = test: Antimicrobial activity against Staphylococcus aureus at 10 ug after 24 hrs by disk diffusion method; type: functional; conditions: read-out: IZ; in short: as §2
[29] = Inhibition of DNA gyrase assessed as conversion of relaxed pBR322 to supercoiled form
In short: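 Supercoiling in 15 µL reactions: gyrase assay buffer, 150 ng relaxed pBR322, 2–3 µL purified DNA gyrase, 3 h at 37 °C (E. coli); stopped with 50% glycerol/0.25% bromophenol blue; 1% agarose in 1× TBE pH 8.3, 90 V 3 h; ethidium bromide stain; supercoiled band brightness by densitometry. Ciprofloxacin comparator.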

Staphylococcus aureus [30] = test: Antimicrobial activity against Staphylococcus aureus at 25 ug after 24 hrs by disk diffusion method; type: functional; conditions: read-out: IZ; in short: as §2
Klebsiella pneumoniae [31] = test: Antimicrobial activity against Klebsiella pneumoniae at 5 ug after 24 hrs by disk diffusion method; type: functional; conditions: read-out: IZ; in short: as §2
Pseudomonas aeruginosa [32] = test: Antimicrobial activity against Pseudomonas aeruginosa at 25 ug after 24 hrs by disk diffusion method; type: functional; conditions: read-out: IZ; in short: as §2
Bacillus subtilis [33] = test: Antimicrobial activity against Bacillus subtilis by broth microdilution assay; type: functional; in short: as §3
Salmonella typhimurium [34] = test: Antimicrobial activity against Salmonella Typhimurium at 5 ug after 24 hrs by disk diffusion method; type: functional, Salmonella enterica subsp. enterica serovar Typhimurium; conditions: Salmonella enterica, read-out: IZ; in short: as §2
Staphylococcus aureus [35] = test: Antimicrobial activity against Staphylococcus aureus at 15 ug after 24 hrs by disk diffusion method; type: functional; conditions: read-out: IZ; in short: as §2
Escherichia coli [36] = test: Antimicrobial activity against Escherichia coli by broth microdilution assay; type: functional; in short: as §3
Escherichia coli [37] = test: Antimicrobial activity against Escherichia coli at 5 ug after 24 hrs by disk diffusion method; type: functional; conditions: read-out: IZ; in short: as §2
Salmonella typhimurium [38] = test: Antimicrobial activity against Salmonella Typhimurium at 15 ug after 24 hrs by disk diffusion method; type: functional, Salmonella enterica subsp. enterica serovar Typhimurium; conditions: Salmonella enterica, read-out: IZ; in short: as §2
[39] = Inhibition of DNA gyrase assessed as pBR322 DNA relaxation at 2.5 uM
In short: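 Gyrase (60 nM) was incubated with supercoiled pBR322 DNA (6 nM) and increasing compound concentrations (0, 0.1, 0.25, 0.5, 2.5) without ATP for 1 h at 37 °C. Relaxation of the supercoiled DNA was evaluated.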

Compound: CO[C@@H]1[C@@H](OC(N)=O)[C@@H](O)[C@H](Oc2ccc3c(O)c(NC(=O)c4ccc(O)c(CC=C(C)C)c4)c(=O)oc3c2C)OC1(C)C
- Activity [1]: Active
- Activity [2]: inactive

Compound: COc1ccc2c(c1)C(c1ccccc1)[C@@H]1Cn3cccc3[C@@H]1N2 (stereo partly drawn)
- zone of inhibition at 15 µg/disc (Bacillus subtilis [3]): 9 mm
- zone of inhibition at 15 µg/disc (Pseudomonas aeruginosa [4]): 28 mm
- zone of inhibition at 20 µg/disc (Pseudomonas aeruginosa [5]): 34 mm
- zone of inhibition at 5 µg/disc (Pseudomonas aeruginosa [6]): 24 mm
- zone of inhibition at 20 µg/disc (Staphylococcus aureus [7]): 30 mm
- zone of inhibition at 20 µg/disc (Salmonella typhimurium [8]): 22 mm
- zone of inhibition at 15 µg/disc (Klebsiella pneumoniae [9]): 16 mm
- MIC50 (Salmonella typhi): 0.06 mg/L (≈ 0.19 µM)
- MIC90 (Salmonella typhi): 0.15 mg/L (≈ 0.474 µM)
- zone of inhibition at 20 µg/disc (Klebsiella pneumoniae [10]): 24 mm
- zone of inhibition at 5 µg/disc (Staphylococcus aureus [11]): 20 mm
- MIC50 (Klebsiella pneumoniae [12]): 0.25 mg/L (≈ 0.79 µM)
- MIC90 (Klebsiella pneumoniae [12]): 2 mg/L (≈ 6.32 µM)
- zone of inhibition at 15 µg/disc (Escherichia coli [13]): 16 mm
- zone of inhibition at 10 µg/disc (Klebsiella pneumoniae [14]): 14 mm
- MIC50 (Staphylococcus aureus [15]): 0.5 mg/L (≈ 1.58 µM)
- MIC90 (Staphylococcus aureus [15]): 0.5 mg/L (≈ 1.58 µM)
- zone of inhibition at 10 µg/disc (Bacillus subtilis [16]): 8 mm
- zone of inhibition at 10 µg/disc (Salmonella typhimurium [17]): 16 mm
- zone of inhibition at 25 µg/disc (Bacillus subtilis [18]): 11 mm
- zone of inhibition at 25 µg/disc (Salmonella typhimurium [19]): 24 mm
- zone of inhibition at 25 µg/disc (Klebsiella pneumoniae [20]): 26 mm
- zone of inhibition at 20 µg/disc (Bacillus subtilis [21]): 10 mm
- zone of inhibition at 20 µg/disc (Escherichia coli [22]): 22 mm
- zone of inhibition at 10 µg/disc (Pseudomonas aeruginosa [23]): 26 mm
- zone of inhibition at 25 µg/disc (Escherichia coli [24]): 23 mm
- Activity (Escherichia coli [25]): Active
- MIC50 (Pseudomonas aeruginosa [26]): 0.125 mg/L (≈ 0.395 µM)
- MIC90 (Pseudomonas aeruginosa [26]): 1 mg/L (≈ 3.16 µM)
- zone of inhibition at 10 µg/disc (Escherichia coli [27]): 14 mm
- zone of inhibition at 10 µg/disc (Staphylococcus aureus [28]): 24 mm
- Activity [29]: Active
- zone of inhibition at 25 µg/disc (Staphylococcus aureus [30]): 36 mm
- zone of inhibition at 5 µg/disc (Klebsiella pneumoniae [31]): 10 mm
- zone of inhibition at 25 µg/disc (Pseudomonas aeruginosa [32]): 36 mm
- MIC50 (Bacillus subtilis [33]): 0.3 mg/L (≈ 0.948 µM)
- MIC90 (Bacillus subtilis [33]): 2 mg/L (≈ 6.32 µM)
- Activity [2]: inactive
- zone of inhibition at 5 µg/disc (Salmonella typhimurium [34]): 10 mm
- zone of inhibition at 15 µg/disc (Staphylococcus aureus [35]): 26 mm
- MIC50 (Escherichia coli [36]): 0.125 mg/L (≈ 0.395 µM)
- MIC90 (Escherichia coli [36]): 0.25 mg/L (≈ 0.79 µM)
- zone of inhibition at 5 µg/disc (Escherichia coli [37]): 12 mm
- zone of inhibition at 15 µg/disc (Salmonella typhimurium [38]): 18 mm

Compound: CCn1cc(C(=O)O)c(=O)c2ccc(C)nc21
- Activity [39]: Active
- Activity [29]: Active
